Measured values from ChEMBL document CHEMBL1143161, “Non-charged thiamine analogs as inhibitors of enzyme transketolase” (Bioorg Med Chem Lett, 2008).
pEC50, pKd: −log10 of the molar value.

Experiments:
Transketolase [1] = target: T1, Transketolase (Homo sapiens, UniProt P29401); assay: Inhibition of transketolase in human HCT116 cells; type: cell-based, HCT-116
T1 sequence (P29401 whole entry): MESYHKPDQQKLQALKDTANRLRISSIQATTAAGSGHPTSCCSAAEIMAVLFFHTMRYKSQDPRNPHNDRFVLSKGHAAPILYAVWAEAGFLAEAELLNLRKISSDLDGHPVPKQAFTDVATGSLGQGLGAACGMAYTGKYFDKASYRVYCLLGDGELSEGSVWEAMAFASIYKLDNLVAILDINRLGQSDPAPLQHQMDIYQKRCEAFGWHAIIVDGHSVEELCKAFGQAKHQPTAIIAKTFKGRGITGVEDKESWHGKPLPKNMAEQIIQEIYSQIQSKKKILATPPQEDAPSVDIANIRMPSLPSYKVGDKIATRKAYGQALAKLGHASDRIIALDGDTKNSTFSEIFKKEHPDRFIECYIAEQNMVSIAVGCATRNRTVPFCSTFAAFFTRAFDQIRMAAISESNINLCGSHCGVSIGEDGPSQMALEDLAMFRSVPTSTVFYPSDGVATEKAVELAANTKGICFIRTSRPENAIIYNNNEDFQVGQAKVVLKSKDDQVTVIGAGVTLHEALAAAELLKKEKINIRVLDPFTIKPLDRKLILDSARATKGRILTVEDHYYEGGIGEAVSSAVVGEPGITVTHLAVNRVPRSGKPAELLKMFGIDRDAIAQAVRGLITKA
Outline: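 Cellular TK assay in human colon cancer HCT-116 cells, run in triplicate. EC50 reported as the average, with data within 4-fold of the mean.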

Transketolase [2] = target: T1, Transketolase; assay: Inhibition of apo-transketolase by coupled TPPK/Apo-TK enzymatic assay
Outline: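 Each compound was first checked for pyrophosphorylation by TPPK, with thiamine as the control substrate; pyrophosphorylation was scored relative to thiamine. Compounds were then tested for competition with TPP in inhibiting TK activity. Kd is the average of at least three experiments, with data within 2-fold of the mean.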

Transketolase [3] = target: T1, Transketolase; assay: Inhibition of apo-transketolase

| SMILES | pEC50 (Transketolase [1]) | pKd (Transketolase [2]) | pKd (Transketolase [3]) |
| --- | --- | --- | --- |
| Cc1ncc(Cc2c(C)c(CCO)nn2C)c(N)n1 | 5.96 | – | – |
| CC(=O)Nc1ncc(Cc2csc(CCO)c2C)c(N)n1 | 5.20 | 8.52 | 5.96 |
| Cc1ncc(C[n+]2csc(CCO)c2C)c(N)n1 [THIAMINE ION] | – | – | 2.17 |
| Cc1ccc(Cn2c(C)c(CCO)sc2=O)c(N)n1 | 5.49 | – | < 3.30 |
| Cc1ncc(Cc2csc(CCO)c2C)c(N)n1 [3-DEAZATHIAMINE] | 5.92 | 7.92 | 4.74 |
| Cc1c(Cc2cncnc2N)csc1CCO | 4.28 | – | < 4.00 |
| Cc1c(Cc2cnc(C3CC3)nc2N)csc1CCO | 6.18 | 7.22 | < 3.30 |
| Cc1ncc(Cn2c(C)c(CCO)sc2=O)c(N)n1 [THIAMINE THIAZOLONE] | 5.57 | – | 4.47 |
| Cc1ncc(Cc2nn(C)c(CCO)c2C)c(N)n1 | 5.33 | – | – |
| Cc1c(Cc2cnc(N)nc2N)csc1CCO | 5.07 | – | 5.66 |
| Cc1ncc(Cn2c(C)c(CCO[P@@](=O)(O)OP(=O)(O)O)sc2=O)c(N)n1 | – | – | 7.80 |
| Cc1c(Cc2cnc(C(C)C)nc2N)csc1CCO | 5.59 | 7.19 | < 3.30 |
| Cc1ncc(Cc2[nH]nc(CCO)c2C)c(N)n1 | 4.77 | – | – |
| Cc1c(Cc2cnc(C(F)(F)F)nc2N)csc1CCO | 4.60 | 7.20 | – |
| Cc1c(Cc2cnc(-c3ccccc3)nc2N)csc1CCO | < 5.00 | 6.64 | < 3.30 |
